The list is not random: actives were taken first. Their share in the collection is about 2.1%.
SMARCA2 activ – SMARCA2 (BRM) function activators, primary screen, cell-based, luminescence, high throughput; activation, % at 9.1 µM; hit rate 1% among 370,000; AID 652017, 2013; MG213 cells, MMTV-luciferase reporter, dexamethasone, overnight; in the data active means activation above about 7.8%;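 further: 0% = vehicle wells and 100% = reference activator wells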
MC4R antagonist – MC4R antagonists of cAMP signaling, primary screen, cell-based, TR-FRET, antagonist arm of biased-ligand search | AID 540295, 2011 | inhibition, % at 6.5 µM | Melanocortin receptor 4 (Homo sapiens), P32245 | hit rate 0.48% among 360,000 | MC4R-expressing cells, MTII-stimulated cAMP, LANCE TR-FRET;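 active means inhibition above its plate's cutoff, the mean of tested wells on that plate plus 3 SD, cut at about 29% in these data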;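 further: 0% = Melanotan II alone and 100% = Melanotan II plus saturating MCL0020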
Target sequence (P32245 whole entry, looked up): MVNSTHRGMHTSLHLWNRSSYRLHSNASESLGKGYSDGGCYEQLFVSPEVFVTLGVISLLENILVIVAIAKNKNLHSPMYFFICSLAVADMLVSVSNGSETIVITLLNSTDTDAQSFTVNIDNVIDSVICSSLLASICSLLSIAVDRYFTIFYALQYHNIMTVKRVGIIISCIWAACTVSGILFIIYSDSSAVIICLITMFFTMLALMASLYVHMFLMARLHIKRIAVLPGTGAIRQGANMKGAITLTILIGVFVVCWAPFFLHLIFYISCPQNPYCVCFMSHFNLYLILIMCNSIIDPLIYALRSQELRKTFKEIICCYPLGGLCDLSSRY
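Material: human MC4R-expressing U2OS cells. Probe or stimulus: Melanotan II challenge. Dosing: 6.5 µM single dose. Times: 30-min compound, 1-h challenge, 1-h detection, room temperature. Technique: TR-FRET with Eu-cAMP and labeled anti-cAMP, 671 nm. Replication: singlicate.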
F508del corr – F508del CFTR correction, initial screen, CFBE line, single point | CFBE cells, YFP halide quenching; stimulated with forskolin plus potentiator P3; % fluorescence drop versus neutral controls | activity (quench increase), % at 7.58 µM | hit rate 0.36% among 350,000;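 active means mean added fluorescence quench of at least 8% versus neutral control, with both replicates also reaching 8%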;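 further: cells transiently co-express mutant CFTR-F508del with the halide-sensitive YFP; corrector assay measuring rescue of mutant channel to the surface after 24 h compound exposure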
MC4R ag barr – MC4R agonists recruiting beta-arrestin, primary screen, cell-based, luminescence, agonist arm of biased-ligand search; Melanocortin receptor 4 (Homo sapiens), P32245; U2OS MC4R beta-arrestin complementation; percent of melanotan II response, DMSO zero; activation, % at 8.9 µM; hit rate 0.98% among 360,000; AID 540308, 2011;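 active means activation above a per-plate cutoff, the mean activation of sample wells on that plate plus 3 SD, cut at about 8% in these data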
cAMP nonselect – nonselective cAMP signaling inhibitors, parental cells, counter-screen for MC4R biased antagonist project, cell-based, TR-FRET, U2OS, forskolin, triplicate; shares compounds with MC4R antagonist; LANCE TR-FRET; inhibition, % at 6.5 µM; hit rate 26% among 1,600;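 active means mean inhibition over triplicates above the low-control well mean plus 3 SD, set per campaign, cut at about 13% in these data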;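 further: signal is single emission at 671 nm which falls as cellular cAMP rises; 0% = forskolin-stimulated wells and 100% = buffer without forskolin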
MC4R cAMP antag – MC4R cAMP antagonists, retest, confirmation, cell-based, TR-FRET; inhibition, % at 6.5 µM; hit rate 27% among 1,600; MC4R-expressing cells, MTII-stimulated cAMP; shares compounds with MC4R antagonist; in the data active means inhibition above about 29%;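 further: 0% = agonist stimulated wells alone and 100% = agonist stimulated wells plus saturating reference antagonist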
Active calls of the source: *; x = not tested or not shown.

SMILES	SMARCA2 activ	MC4R antagonist	F508del corr	MC4R ag barr	cAMP nonselect	MC4R cAMP antag
CN(C)CC(=O)N[C@H]1C=C[C@@H](CC(=O)NCCN2CCCCC2)O[C@H]1CO	x	x	1	x	x	x
COc1cccc(NS(=O)(=O)c2ccc3[nH]cc(C(=O)NCCC(C)C)c(=O)c3c2)c1	-3	29*	x	1	2	-3
CO[C@H]1CN(C)C(=O)c2ccc(NS(C)(=O)=O)cc2OC[C@H](C)N(C)C[C@H]1C	x	x	4	x	x	x
O=C(NCC[C@@H]1CC[C@@H](NS(=O)(=O)c2cccc(F)c2)[C@H](CO)O1)C1CCOCC1	x	x	0	x	x	x
Cc1ccc(S(=O)(=O)N2CCCN(C)CC2)cc1	-1	12	-2	-1	x	x
Cc1ccc(S(=O)(=O)NCC(=O)OCC(=O)c2cccs2)cc1	-2	38*	x	-1	7	13
CCOC(=O)CSc1nc2ccc(Nc3nc(N4CCOCC4)nc(N4CCOCC4)n3)cc2s1	-1	30*	x	-1	-16	27
S=c1nc[nH]c2c1[nH]c1ccc(Cl)cc12	-3	35*	-1	2	3	-4
COc1cccc(Nc2nc(-c3sc(NC(=O)c4ccco4)nc3C)cs2)c1	5	35*	-2	-1	10	20
COCC#Cc1cnc2c(c1)C(=O)N([C@H](C)CO)C[C@H](C)[C@@H](CN(C)C)O2	x	x	0	x	x	x
CCCNC(=O)N1C[C@H](O)COC[C@@H]2O[C@@H](CC(=O)N[C@H]3CCN(Cc4ccccc4)C3)CC[C@H]21	x	x	1	x	x	x
CCN(c1ccc(OC)cc1)S(=O)(=O)c1nnc(NC(=O)C(C)C)s1	-3	-7	-3	1	x	x
O=C(C[C@@H]1C[C@H]2c3cc(NC(=O)c4cccnc4)ccc3O[C@H]2[C@@H](CO)O1)NCc1ccncc1	x	x	-2	x	x	x
C[C@@H]1CCCCO[C@H](CN(C)S(=O)(=O)c2ccccc2)[C@@H](C)CN([C@@H](C)CO)C(=O)c2cc(NC(=O)Nc3cccc4ccccc34)ccc2O1	x	x	2	x	x	x
Nc1nc(Cl)c(C=O)c(N2CCCCC2)n1	-2	37*	5	-2	20*	28
O=C(N/N=C/c1ccccn1)c1ccccc1	4	19	7	-1	x	x
Cc1noc(C)c1NC(=O)N(C)C[C@@H]1Oc2ccc(NC(=O)CCN3CCOCC3)cc2CC(=O)N([C@@H](C)CO)C[C@@H]1C	x	x	-4	x	x	x
O=C(c1nc2ccccn2c1CNCCn1ccc2ccccc21)N1CCOCC1	0	32*	1	4	-10	-21
O=C(OC1CCOC1=O)C1CCN(S(=O)(=O)c2ccccc2)CC1 (configuration not stated)	-1	35*	-2	-1	18*	43*
COC(=O)c1c(NC(=O)/C=C/C(=O)O)sc(C)c1-c1ccc(C(C)C)cc1	-4	33*	0	0	1	-10
Cc1ccc(S(=O)(=O)Nc2ccccc2C(=O)Nc2nc(-c3ccc(F)cc3)cs2)cc1	-10	17	x	0	x	x
Cc1cc(=O)oc2cc(NC(=O)c3ccccc3C(=O)O)ccc12	3	-3	-5	-1	x	x
Cc1ccsc1C(=O)OCC(=O)Nc1ccc(Cl)cc1C(F)(F)F	4	16	-2	1	x	x
O=c1c(Cl)c(N2CCN(c3ccc(F)cc3)CC2)cnn1C12CC3CC(CC(C3)C1)C2	-2	29*	x	3	-1	3
O=C(Nc1ccc(F)cc1F)c1c(C(F)(F)F)ccnc1Oc1ccc(Cl)cc1	-4	3	2	3	x	x
SMILES	SMARCA2 activ	MC4R antagonist	F508del corr	MC4R ag barr	cAMP nonselect	MC4R cAMP antag
COc1ccccc1N1CCN(/N=C/C=C\c2ccco2)CC1	5	4	x	-2	x	x
C[C@@H]1CCCCO[C@H](CN(C)C(=O)c2ccccc2)[C@@H](C)CN([C@H](C)CO)C(=O)c2cc(NC(=O)CCC(F)(F)F)ccc2O1	x	x	-3	x	x	x
COc1ccc(C(=O)/C=C/C(=O)N(CC(=O)NC2CCCCC2)Cc2ccccc2OC)c(O)c1	1	48*	-5	-6	7	14
C[C@H](CO)N1C[C@H](C)[C@@H](CN(C)C(=O)NC2CCCCC2)Oc2ccc(NC(=O)CCCCCC(=O)Nc3ccccc3N)cc2C1=O	x	x	-1	x	x	x
COc1ccc2c3c(n(C)c2c1)[C@@H](CO)N(C(=O)C1CC1)CC31CCN(Cc2cccc(F)c2)CC1	x	x	6	x	x	x
O=C(CN1CCN(Cc2ccccc2F)C1=O)NC1CCCC1	3	29*	-1	0	-1	-5
CNC(=O)C[C@H]1CC[C@H]2[C@@H](COc3ccc(NC(=O)NC4CCCC4)cc3C(=O)N2C)O1	x	x	0	x	x	x
C=CC(=O)N1C/C(=C/c2ccc(Cl)cc2)C(=O)/C(=C\c2ccc(Cl)cc2)C1	-8	45*	-9	-3	22*	21
CCc1nnc(NC(=O)c2nc(S(=O)(=O)Cc3cccc(C)c3)ncc2Cl)s1	-14	39*	5	0	20*	32*
O=C(O)c1cc(-c2cccs2)nc2ccc(Br)cc12	4	111*	-2	-2	98*	153*
C[C@H](O)C#Cc1ccc2c(c1)O[C@@H](CN(C)Cc1ccc(-c3ccccc3)cc1)[C@H](C)CN([C@@H](C)CO)S2(=O)=O	1	39*	1	-3	5	29*
Cc1cc(-c2sccc2Br)nc(-n2cccc2)n1	-2	35*	0	4	9	4
COC(=O)c1ccc(CN2CCCC(C(=O)Nc3ccc(-c4ccn[nH]4)cc3)C2)cc1 (configuration not stated)	-4	8	0	1	x	x
Cc1ccc(N=C(NO)c2cnccc2C(F)(F)F)c(C)c1	-1	30*	0	1	-1	-10
CC1CCC2(CC1)NC(=O)N(CC(=O)NC(=O)Nc1ccc3c(c1)OCCO3)C2=O (configuration not stated)	0	29*	1	3	-3	-12

Source: PubChem BioAssay
